Experimental data: ChEMBL document CHEMBL4340554, “Design, synthesis and biological evaluation of novel 4,5-dihydro-[1,2,4]triazolo[4,3-f]pteridine derivatives as potential BRD4 inhibitors” (Bioorg Med Chem, 2019)
The source made the active and inactive calls. No cut-off for these calls is given here.

Tests used:
[1] = Inhibition of […] BRD4 bromodomain 1 incubated for 60 mins by TR-FRET assay
[2] = system: HL-60; test: Antiproliferative activity against human HL60 cells incubated for 72 hrs by CCK-8 assay; format: functional, cell-based; details: HL-60, 72 h
[3] = system: MV4-11; test: Antiproliferative activity against human MV4-11 cells incubated for 72 hrs by CCK-8 assay; format: functional, cell-based; details: MV4-11, 72 h
[4] = system: MV4-11; test: Induction of apoptosis in human MV4-11 cells assessed as necrotic cells level at 5 uM incubated for 24 hrs by Annexin V-FITC and propidium iodide staining based flow cytometry (reference value: 0.0%); format: functional
[5] = system: MV4-11; test: Induction of apoptosis in human MV4-11 cells assessed as necrotic cells level at 1 uM incubated for 24 hrs by Annexin V-FITC and propidium iodide staining based flow cytometry (reference value: 0.0%); format: functional
[6] = system: MV4-11; test: Induction of apoptosis in human MV4-11 cells assessed as viable cells level at 5 uM incubated for 24 hrs by Annexin V-FITC and propidium iodide staining based flow cytometry (reference value: 97.7%); format: functional
[7] = system: MV4-11; test: Induction of cell cycle arrest in human MV4-11 cells assessed as accumulation at G1 phase incubated for 24 hrs by propidium iodide staining based flow cytometry; format: functional
Summary of the method: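 MV4;11 cells, used within two months of culture, grown in IMDM with 10% FBS and 1% penicillin-streptomycin at 37℃ under CO2. Cells were treated with compound for 24 h and then processed with a cell cycle detection kit following the kit protocol. Phase distribution was analysed by flow cytometry.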

[8] = system: MV4-11; test: Induction of apoptosis in human MV4-11 cells assessed as viable cells level at 1 uM incubated for 24 hrs by Annexin V-FITC and propidium iodide staining based flow cytometry (reference value: 97.7%); format: functional
[9] = system: MV4-11; test: Induction of apoptosis in human MV4-11 cells assessed as early apoptotic cells level at 1 uM incubated for 24 hrs by Annexin V-FITC and propidium iodide staining based flow cytometry (reference value: 0.8%); format: functional
[10] = system: MV4-11; test: Induction of apoptosis in human MV4-11 cells assessed as late apoptotic cells level at 5 uM incubated for 24 hrs by Annexin V-FITC and propidium iodide staining based flow cytometry (reference value: 1.5%); format: functional
[11] = system: MV4-11; test: Induction of apoptosis in human MV4-11 cells assessed as late apoptotic cells level at 1 uM incubated for 24 hrs by Annexin V-FITC and propidium iodide staining based flow cytometry (reference value: 1.5%); format: functional
[12] = system: MV4-11; test: Induction of apoptosis in human MV4-11 cells assessed as early apoptotic cells level at 5 uM incubated for 24 hrs by Annexin V-FITC and propidium iodide staining based flow cytometry (reference value: 0.8%); format: functional
[13] = system: MV4-11; test: Reduction in c-Myc protein expression in human MV4-11 cells at 1 to 10 uM incubated for 4 hrs Western blotting; format: functional, cell-based
Summary of the method: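 MV4;11 leukemia cells (used within two months) were grown in IMDM with 10% FBS and 1% penicillin-streptomycin at 37℃ and 5% CO2. Log-phase cells were cultured 24 h, then treated for 4 h. They were lysed at 4℃ and protein was quantified by BCA. Lysates were run on SDS-PAGE (10% separating, 4% stacking gel) and transferred to PVDF. Membranes were blocked 2 h in 5% milk/TBST, probed overnight at 4℃ with anti-c-myc and anti-β-actin, and given secondary antibody for 2 h.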

COc1ccc(Nc2ncc3c(n2)N(C2CCCC2)Cc2nnc(C)n2-3)cc1
IC50 [1]: 0.16 µM
IC50 [2]: 18.7 µM
IC50 [3]: 4.84 µM

Cc1nnc2n1-c1cnc(Nc3ccc(F)cc3)nc1N(C1CCCC1)C2
IC50 [1]: 1.28 µM
IC50 [2]: > 30 µM
IC50 [3]: > 30 µM

COc1cccc(Nc2ncc3c(n2)N(C2CCCC2)Cc2nnc(C)n2-3)c1
IC50 [1]: 0.18 µM
IC50 [2]: 25.5 µM
IC50 [3]: 6.74 µM

Cc1ccc(Nc2ncc3c(n2)N(C2CCCC2)Cc2nnc(C)n2-3)cc1
IC50 [1]: 0.38 µM
IC50 [2]: 29 µM
IC50 [3]: 7.34 µM

COc1ccc(Nc2ncc3c(n2)N(C2CCCC2)Cc2nnc(C)n2-3)cc1OC
IC50 [1]: 0.22 µM
IC50 [2]: 26.7 µM
IC50 [3]: 6.79 µM

Cc1nnc2n1-c1cnc(Nc3ccccc3)nc1N(C1CCCC1)C2
IC50 [1]: 0.22 µM
IC50 [2]: 21.4 µM
IC50 [3]: 5.53 µM

COc1ccccc1Nc1ncc2c(n1)N(C1CCCC1)Cc1nnc(C)n1-2
IC50 [1]: 0.16 µM
IC50 [2]: 19.2 µM
IC50 [3]: 4.17 µM

Cc1nnc2n1-c1cnc(Nc3ccc(C(C)(C)C)cc3)nc1N(C1CCCC1)C2
IC50 [1]: > 30 µM
IC50 [2]: > 30 µM
IC50 [3]: > 30 µM

Cc1nnc2n1-c1cnc(Nc3ccc([N+](=O)[O-])cc3)nc1N(C1CCCC1)C2
IC50 [1]: 0.54 µM
IC50 [2]: > 30 µM
IC50 [3]: 21.4 µM

Cc1ccccc1Nc1ncc2c(n1)N(C1CCCC1)Cc1nnc(C)n1-2
IC50 [1]: 0.41 µM
IC50 [2]: > 30 µM
IC50 [3]: 8.46 µM

Cc1sc2c(c1C)C(c1ccc(Cl)cc1)=N[C@@H](CC(=O)OC(C)(C)C)c1nnc(C)n1-2
Activity [4]: 4%
Activity [5]: 6.1%
Activity [6]: 61.6%
Activity [7]: Dose-dependent effect
IC50 [1]: 0.066 µM
Activity [8]: 84.5%
Activity [9]: 0.2%
Activity [10]: 31.9%
IC50 [2]: 2.91 µM
IC50 [3]: 0.57 µM
Activity [11]: 9.1%
Activity [12]: 2.5%

Cc1nnc2n1-c1cnc(Nc3ccccc3[N+](=O)[O-])nc1N(C1CCCC1)C2
IC50 [1]: 0.18 µM
IC50 [2]: > 30 µM
IC50 [3]: 10.7 µM

Cc1nnc2n1-c1cnc(Nc3ccc(N)cc3)nc1N(C1CCCC1)C2
Activity [4]: 3.4%
Activity [5]: 5.9%
Activity [6]: 72.5%
Activity [7]: Dose-dependent effect
Activity [13]: Active
IC50 [1]: 0.079 µM
Activity [8]: 89.7%
Activity [9]: 0.5%
Activity [10]: 20.4%
IC50 [2]: 7.16 µM
IC50 [3]: 1.53 µM
Activity [11]: 3.9%
Activity [12]: 3.8%

CCCCc1ccc(Nc2ncc3c(n2)N(C2CCCC2)Cc2nnc(C)n2-3)cc1
IC50 [1]: 1.43 µM
IC50 [2]: > 30 µM
IC50 [3]: > 30 µM

Cc1cccc(Nc2ncc3c(n2)N(C2CCCC2)Cc2nnc(C)n2-3)c1
IC50 [1]: 1.56 µM
IC50 [2]: > 30 µM
IC50 [3]: > 30 µM

Cc1nnc2n1-c1cnc(Nc3cccc(Cl)c3)nc1N(C1CCCC1)C2
IC50 [1]: 1.43 µM
IC50 [2]: > 30 µM
IC50 [3]: > 30 µM

Cc1nnc2n1-c1cnc(Nc3ccc(Cl)cc3)nc1N(C1CCCC1)C2
IC50 [1]: 1.54 µM
IC50 [2]: > 30 µM
IC50 [3]: > 30 µM

Cc1nnc2n1-c1cnc(Nc3ccc(S(C)(=O)=O)cc3)nc1N(C1CCCC1)C2
IC50 [1]: 0.089 µM
IC50 [2]: 7.85 µM
IC50 [3]: 1.92 µM

Cc1nnc2n1-c1cnc(Nc3ccc(C(C)C)cc3)nc1N(C1CCCC1)C2
IC50 [1]: 0.86 µM
IC50 [2]: > 30 µM
IC50 [3]: 16.2 µM
